Activity calls are given as the source filed them. The rule behind the calls is not given here.
Assays:
MCF7 [1] = experiment: Cytotoxicity against human topotecan-resistant MCF7 cells after 24 hrs by MTT assay; format: functional, cell-based; settings: MCF7, 24 h
Outline: (§1)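 MTT assay. Cells seeded and cultured 24 h, then exposed to compound for 24, 48 or 72 h. MTT added to a final 0.05% (HL-60, 518A2) or 0.1% (KB-V1, MCF-7) for 2 h. Formazan dissolved in 10% SDS/DMSO with 0.6% acetic acid; absorbance read at 570 nm against 630 nm background. Viability taken relative to untreated controls (100%). IC50 from concentration-response curves, mean ± SD of four independent experiments.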

[2] = Cytotoxicity against human vinblastine-resistant KBV1 cells after 48 hrs by MTT assay; format: functional, cell-based; settings: KB-V1, 48 h; outline: as §1
HL-60 [3] = experiment: Induction of apoptosis in human HL60 cells assessed as increase of caspase 3 activity at 5 uM after 1 to 24 hrs by luminometric assay; format: functional, cell-based
Outline: (§2)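 HL-60 and 518A2 cells treated with 5 µM compound and sampled at intervals from 1 to 24 h. Lysed in 50 mM Tris-HCl pH 7.4, 150 mM NaCl, 1% Triton X-100 with protease inhibitors for 15 min at 4 °C, spun at 800 g. Protein measured by Bradford. Caspase-3/7, -8 and -9 activities read with luminogenic peptide substrates; reported as relative luminescence.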

MCF7 [4] = experiment: Cytotoxicity against human topotecan-resistant MCF7 cells after 72 hrs by MTT assay in presence of […] BCRP inhibitor fumitremorgin C; format: functional, cell-based; settings: MCF7, 72 h
Outline: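 MCF-7/Topo cells grown in E-MEM with 2.2 g/L NaHCO₃, 110 mg/L sodium pyruvate and 5% FCS. Cells were seeded, cultured 24 h, given fumitremorgin C, then exposed to compound for 72 h. MTT was added (final 0.1%) for 2 h, medium discarded, and formazan dissolved in 10% SDS/DMSO with 0.6% acetic acid. A570 (630 background) read versus untreated controls; IC50 from concentration-response curves; four independent experiments, mean ± SD.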

HL-60 [5] = experiment: Induction of apoptosis in human HL60 cells assessed as increase of caspase 8 activity at 5 uM after 1 to 24 hrs by luminometric assay; format: functional, cell-based; outline: as §2
[6] = Cytotoxicity against human vinblastine-resistant KBV1 cells after 72 hrs by MTT assay; format: functional, cell-based; settings: KB-V1, 72 h; outline: as §1
518A2 [7] = experiment: Induction of apoptosis in human 518A2 cells assessed as appearance of intact mitochondria in cytosol at 5 uM after 18 hrs using JC1 dye relative to control; format: functional
Outline: (§3)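 Mitochondrial membrane potential measured with JC-1. Cells exposed to 5 µM compound for 6 or 18 h, pelleted at 400 g, stained with 0.2× JC-1 at 37 °C for 15 min (HL-60) or 35 min (518A2), washed and resuspended in PBS. Red fluorescence (ex 585/em 590 nm) and green (ex 510/em 527 nm) read; red/green ratio relative to untreated controls (100%). Mean ± SD, four independent experiments.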

HL-60 [8] = experiment: Induction of apoptosis in human HL60 cells assessed as appearance of intact mitochondria in cytosol at 5 uM after 18 hrs using JC1 dye relative to control; format: functional; outline: as §3
HL-60 [9] = experiment: Cytotoxicity against human HL60 cells after 72 hrs by MTT assay; format: functional, cell-based; settings: HL-60, 72 h; outline: as §1
HL-60 [10] = experiment: Cytotoxicity against human HL60 cells assessed as increase in ROS production at 5 uM after 24 hrs by NBT reduction assay relative to control; format: functional
Outline: (§4)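 NBT assay. HL-60 cells (0.5×10⁶/mL) or trypsinised 518A2 cells (5×10⁴/mL) pre-incubated 24 h at 37 °C, then given compound at a final 5 µM for 24 or 72 h. Medium removed; cells incubated with 0.1% NBT for 1 h (HL-60) or 4 h (518A2). Diformazan dissolved in 2 M KOH/DMSO; A630 read against 405 nm. Given as % of untreated controls; double quadruplicates.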

[11] = Ratio of IC50 for human vinblastine-resistant KBV1 cells in presence of […] ABC transporter inhibitor verapamil hydrochloride to IC50 for human vinblastine-resistant KBV1 cells; format: functional
Outline: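 MTT assay in P-gp-overexpressing KB-V1/Vbl cells grown in D-MEM with 10% FCS and antibiotics. Cells were seeded and cultured 24 h, verapamil hydrochloride was optionally added, and compound exposure ran 24, 48 or 72 h. MTT was added to 0.1% final for 2 h. After the medium was discarded, formazan was dissolved in 10% SDS/DMSO with 0.6% acetic acid and read at 570 nm (630 nm background). IC50 came from concentration-response curves, four independent experiments, and the ratio is IC50 with inhibitor over IC50 without.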

HL-60 [12] = experiment: Cytotoxicity against human HL60 cells after 48 hrs by MTT assay; format: functional, cell-based; settings: HL-60, 48 h; outline: as §1
[13] = Cytotoxicity against human 518A2 cells assessed as increase in ROS production at 5 uM after 24 hrs by NBT reduction assay relative to control; format: functional; outline: as §4
[14] = Cytotoxicity against human vinblastine-resistant KBV1 cells after 72 hrs by MTT assay in presence of 24 mM ABC transporter inhibitor verapamil hydrochloride; format: functional, cell-based; settings: KB-V1, 72 h, in the assay text read “24 uM” for “24 mM”
Outline: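 MTT viability assay on P-gp-overexpressing KB-V1/Vbl cells with 24 µM verapamil hydrochloride added before the compound; 72 h exposure. Formazan read at 570/630 nm relative to untreated controls. IC50 from concentration-response curves, mean ± SD of four independent experiments.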

HL-60 [15] = experiment: Induction of apoptosis in human HL60 cells assessed as DNA ladder formation at 5 uM after 24 hrs by agarose gel electrophoresis; format: functional, cell-based
Outline: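 HL-60 cells incubated with 5 µM compound for 24 h, then examined for DNA ladder patterns.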

518A2 [16] = experiment: Induction of apoptosis in human 518A2 cells assessed as increase of caspase 8 activity at 5 uM after 1 to 24 hrs by luminometric assay; format: functional, cell-based; outline: as §2
518A2 [17] = experiment: Induction of apoptosis in human 518A2 cells assessed as increase of caspase 9 activity at 5 uM after 1 to 24 hrs by luminometric assay; format: functional, cell-based; outline: as §2
[18] = Cytotoxicity against human 518A2 cells after 72 hrs by MTT assay; format: functional, cell-based; settings: 518A2, 72 h; outline: as §1
518A2 [19] = experiment: Induction of apoptosis in human 518A2 cells assessed as increase of ratio of Bax to Bcl-2 mRNA expression at 5 uM after 6 to 18 hrs by RT-PCR analysis; format: functional, cell-based
Outline: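 518A2 cells exposed to 5 µM compound for 6 h or 18 h. bax and bcl-2 mRNA quantified by real-time PCR, normalised to GAPDH, and expressed as the bax/bcl-2 ratio.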

518A2 [20] = experiment: Induction of apoptosis in human 518A2 cells assessed as increase of caspase 3 activity at 5 uM after 1 to 24 hrs by luminometric assay; format: functional, cell-based; outline: as §2
MCF7 [21] = experiment: Cytotoxicity against human topotecan-resistant MCF7 cells after 72 hrs by MTT assay; format: functional, cell-based; settings: MCF7, 72 h; outline: as §1
HL-60 [22] = experiment: Cytotoxicity against human HL60 cells after 24 hrs by MTT assay; format: functional, cell-based; settings: HL-60, 24 h; outline: as §1
518A2 [23] = experiment: Induction of apoptosis in human 518A2 cells assessed as appearance of intact mitochondria in cytosol at 5 uM after 6 hrs using JC1 dye relative to control; format: functional; outline: as §3
[24] = Cytotoxicity against human 518A2 cells after 24 hrs by MTT assay; format: functional, cell-based; settings: 518A2, 24 h; outline: as §1
[25] = Cytotoxicity against human 518A2 cells assessed as increase in ROS production at 5 uM after 72 hrs by NBT reduction assay relative to control; format: functional; outline: as §4
MCF7 [26] = experiment: Cytotoxicity against human topotecan-resistant MCF7 cells after 48 hrs by MTT assay; format: functional, cell-based; settings: MCF7, 48 h; outline: as §1
518A2 [27] = experiment: Induction of apoptosis in human 518A2 cells assessed as increase of caspase 9 activity at 5 uM after 2 hrs by luminometric assay; format: functional, cell-based; outline: as §2
HL-60 [28] = experiment: Induction of apoptosis in human HL60 cells assessed as increase of caspase 9 activity at 5 uM after 1 to 24 hrs by luminometric assay; format: functional, cell-based
Outline: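 HL-60 leukaemia cells were treated with test compound and sampled at intervals from 1 to 24 h. Protein was measured by Bradford. Caspase-9 (Caspase-Glo 8 for line 1) was read from a luminogenic peptide substrate as relative luminescence.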

[29] = Cytotoxicity against human vinblastine-resistant KBV1 cells after 24 hrs by MTT assay; format: functional, cell-based; settings: KB-V1, 24 h; outline: as §1
[30] = Cytotoxicity against human 518A2 cells after 48 hrs by MTT assay; format: functional, cell-based; settings: 518A2, 48 h; outline: as §1
HL-60 [31] = experiment: Cytotoxicity against human HL60 cells assessed as increase in ROS production at 5 uM after 72 hrs by NBT reduction assay relative to control; format: functional; outline: as §4
HL-60 [32] = experiment: Induction of apoptosis in human HL60 cells assessed as appearance of intact mitochondria in cytosol at 5 uM after 6 hrs using JC1 dye relative to control; format: functional; outline: as §3

With `CCCCCCCCCCCCCCCCC(=O)N/N=C(\CO)[C@]1(O)Cc2c(O)c3c(c(O)c2[C@@H](O[C@H]2C[C@H](N)[C@H](O)[C@H](C)O2)C1)C(=O)c1c(OC)cccc1C3=O.Cl` [DOXORUBICIN HEPTADECANOYL HYDRAZONE] as the compound, how does the IC50 (MCF7 [1]) read?
Its IC50 is 5.9 µM.

And the IC50 [2]?
Its IC50 is 10.7 µM.

And the Activity (HL-60 [3])?
The Activity was “Active”.

And the IC50 (MCF7 [4])?
The IC50 was 0.17 µM.

What about the Activity (HL-60 [5]) of the same compound?
The Activity was “Active”.

What about the IC50 [6] of the same compound?
The IC50 was 5.1 µM.

What about the Activity (518A2 [7]) of the same compound?
Its Activity is 80%.

What about the Activity (HL-60 [8]) of the same compound?
The Activity was 59%.

What about the IC50 (HL-60 [9]) of the same compound?
The IC50 was 0.28 µM.

And the Activity (HL-60 [10])?
Its Activity is 2.8%.

What about the “Ratio IC50” value [11] of the same compound?
The value was 0.74.

And the IC50 (HL-60 [12])?
Its IC50 is 0.86 µM.

And the Activity [13]?
The Activity was 6.6%.

And the IC50 [14]?
Its IC50 is 3.7 µM.

And the Activity (HL-60 [15])?
The Activity was “Active”.

What about the Activity (518A2 [16]) of the same compound?
Its Activity is “Active”.

And the Activity (518A2 [17])?
The Activity was “Active”.

What about the IC50 [18] of the same compound?
The IC50 was 0.11 µM.

And the Activity (518A2 [19])?
The Activity was “Active”.

What about the Activity (518A2 [20]) of the same compound?
The Activity was “Active”.

And the IC50 (MCF7 [21])?
Its IC50 is 3 µM.

What about the IC50 (HL-60 [22]) of the same compound?
The IC50 was 1.4 µM.

What about the Activity (518A2 [23]) of the same compound?
The Activity was 113%.

What about the IC50 [24] of the same compound?
Its IC50 is 0.76 µM.

And the Activity [25]?
The Activity was 71.2%.

What about the IC50 (MCF7 [26]) of the same compound?
The IC50 was 3.2 µM.

What about the Activity (518A2 [27]) of the same compound?
Its Activity is “Active”.

And the Activity (HL-60 [28])?
Its Activity is “Active”.

And the IC50 [29]?
The IC50 was 42.9 µM.

What about the IC50 [30] of the same compound?
Its IC50 is 0.35 µM.

What about the Activity (HL-60 [31]) of the same compound?
The Activity was 3.4%.

And the Activity (HL-60 [32])?
The Activity was 94%.
